# Assays:
# HL-60 [1] = test: Antiproliferative activity against human HL60 cells after 72 hrs by tryphan blue staining based hematocytometric method; type: functional, cell-based; details: HL-60, 72 h
# In short: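 HL-60 (ATCC) in RPMI-1640 with 10% heat-inactivated FBS, 1 mM glutamine and penicillin/streptomycin, 37 °C, 5% CO2. Cells at 4.5 × 10^4 cells/mL are exposed to a concentration gradient (DMSO stock diluted in absolute EtOH) for 72 h. Trypan blue is added and total cells are counted on a hematocytometer. IC50 is the mean of three parallel experiments. Negative reference is 0.1% DMSO.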
# HL-60 [2] = test: Cell cycle arrest in human HL60 cells assessed as accumulation at G1 phase at 0.06 uM after 24 hrs by propidium iodide staining based flow cytometric method (reference value: 43.32%); type: functional
# HL-60 [3] = test: Cell cycle arrest in human HL60 cells assessed as accumulation at S phase at 0.06 uM after 24 hrs by propidium iodide staining based flow cytometric method (reference value: 25.75%); type: functional
# HL-60 [4] = test: Cell cycle arrest in human HL60 cells assessed as accumulation at G1 phase at 0.3 uM after 24 hrs by propidium iodide staining based flow cytometric method (reference value: 43.32%); type: functional
# HL-60 [5] = test: Cell cycle arrest in human HL60 cells assessed as accumulation at S phase at 0.3 uM after 24 hrs by propidium iodide staining based flow cytometric method (reference value: 25.75%); type: functional
# HL-60 [6] = test: Cell cycle arrest in human HL60 cells assessed as accumulation at G1 phase at 1.5 uM after 24 hrs by propidium iodide staining based flow cytometric method (reference value: 43.32%); type: functional
# HL-60 [7] = test: Cell cycle arrest in human HL60 cells assessed as accumulation at G2 phase at 1.5 uM after 24 hrs by propidium iodide staining based flow cytometric method (reference value: 30.93%); type: functional
# HL-60 [8] = test: Induction of apoptosis in human HL60 cells assessed as live cells at 0.06 uM after 24 hrs by Annexin-V-APC/7-AAD staining based flow cytometric method (reference value: 95.31%); type: functional
# In short: (§1)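 HL-60 are seeded overnight in six-well plates, then treated in triplicate with 0.06, 0.3 or 1.5 μM, or untreated, for 24 h. Cells are washed in PBS and taken up in annexin V binding buffer. Annexin V-APC is added for 15 min in the dark at 25 °C, and 7-AAD just before flow cytometry. Early apoptosis is annexin V-APC only; late apoptosis is annexin V-APC/7-AAD.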
# HL-60 [9] = test: Induction of apoptosis in human HL60 cells assessed as early apoptotic cells at 0.06 uM after 24 hrs by Annexin-V-APC/7-AAD staining based flow cytometric method (reference value: 2.26%); type: functional; in short: as §1
# HL-60 [10] = test: Induction of apoptosis in human HL60 cells assessed as necrotic cells at 0.06 uM after 24 hrs by Annexin-V-APC/7-AAD staining based flow cytometric method (reference value: 0.44%); type: functional; in short: as §1
# HL-60 [11] = test: Induction of apoptosis in human HL60 cells assessed as live cells at 0.3 uM after 24 hrs by Annexin-V-APC/7-AAD staining based flow cytometric method (reference value: 95.31%); type: functional; in short: as §1
# HL-60 [12] = test: Induction of apoptosis in human HL60 cells assessed as early apoptotic cells at 0.3 uM after 24 hrs by Annexin-V-APC/7-AAD staining based flow cytometric method (reference value: 2.26%); type: functional; in short: as §1
# HL-60 [13] = test: Induction of apoptosis in human HL60 cells assessed as late apoptotic cells at 0.3 uM after 24 hrs by Annexin-V-APC/7-AAD staining based flow cytometric method (reference value: 1.99%); type: functional; in short: as §1
# HL-60 [14] = test: Induction of apoptosis in human HL60 cells assessed as necrotic cells at 0.3 uM after 24 hrs by Annexin-V-APC/7-AAD staining based flow cytometric method (reference value: 0.44%); type: functional; in short: as §1
# HL-60 [15] = test: Induction of apoptosis in human HL60 cells assessed as live cells at 1.5 uM after 24 hrs by Annexin-V-APC/7-AAD staining based flow cytometric method (reference value: 95.31%); type: functional; in short: as §1
# HL-60 [16] = test: Induction of apoptosis in human HL60 cells assessed as early apoptotic cells at 1.5 uM after 24 hrs by Annexin-V-APC/7-AAD staining based flow cytometric method (reference value: 2.26%); type: functional; in short: as §1
# HL-60 [17] = test: Induction of apoptosis in human HL60 cells assessed as necrotic cells at 1.5 uM after 24 hrs by Annexin-V-APC/7-AAD staining based flow cytometric method (reference value: 0.44%); type: functional; in short: as §1
# HL-60 [18] = test: Induction of apoptosis in human HL60 cells after 24 hrs by Annexin-V-APC/7-AAD staining based flow cytometric method; type: functional, cell-based; in short: as §1
# HL-60 [19] = test: Induction of apoptosis in human HL60 cells assessed as live cells at 1.5 uM after 24 hrs by Annexin-V-FITC/propidium iodide staining based flow cytometric method (reference value: 94.19%); type: functional
# HL-60 [20] = test: Induction of apoptosis in human HL60 cells assessed as late apoptotic cells at 1.5 uM after 24 hrs by Annexin-V-FITC/propidium iodide staining based flow cytometric method (reference value: 2.53%); type: functional
# HL-60 [21] = test: Induction of apoptosis in human HL60 cells assessed as live cells at 1.5 uM after 48 hrs by Annexin-V-FITC/propidium iodide staining based flow cytometric method (reference value: 94.19%); type: functional
# HL-60 [22] = test: Induction of apoptosis in human HL60 cells assessed as early apoptotic cells at 1.5 uM after 48 hrs by Annexin-V-FITC/propidium iodide staining based flow cytometric method (reference value: 2.8%); type: functional
# HL-60 [23] = test: Induction of apoptosis in human HL60 cells assessed as late apoptotic cells at 1.5 uM after 48 hrs by Annexin-V-FITC/propidium iodide staining based flow cytometric method (reference value: 2.53%); type: functional
# HL-60 [24] = test: Induction of apoptosis in human HL60 cells assessed as necrotic cells at 1.5 uM after 72 hrs by Annexin-V-FITC/propidium iodide staining based flow cytometric method (reference value: 0.47%); type: functional
# HL-60 [25] = test: Induction of apoptosis in human HL60 cells at 1.5 uM by Annexin-V-FITC/propidium iodide staining based flow cytometric method; type: functional, cell-based; details: TDE = time-dependent effect
# HL-60 [26] = test: Induction of mitochondrial membrane potential loss in human HL60 cells after 24 hrs by JC1 staining based flow cytometric method; type: functional, cell-based
# HL-60 [27] = test: Induction of mitochondrial membrane potential loss in human HL60 cells assessed as intact mitochondrial membrane potential at 0.06 uM after 24 hrs by JC1 staining based flow cytometric method (reference value: 99.42%); type: functional
# HL-60 [28] = test: Induction of mitochondrial membrane potential loss in human HL60 cells assessed as collapse of the mitochondrial membrane potential at 0.3 uM after 24 hrs by JC1 staining based flow cytometric method (reference value: 0.58%); type: functional
# HL-60 [29] = test: Induction of mitochondrial membrane potential loss in human HL60 cells assessed as collapse of the mitochondrial membrane potential at 1.5 uM after 24 hrs by JC1 staining based flow cytometric method (reference value: 0.58%); type: functional
# HL-60 [30] = test: Induction of mitochondrial membrane potential loss in human HL60 cells assessed as intact mitochondrial membrane potential at 1.5 uM after 24 hrs by JC1 staining based flow cytometric method (reference value: 99.42%); type: functional
smiles,measurement,setting,value
COc1cc2c(c(Oc3ccc(C[C@H]4c5cc(OC)c6c(c5CCN4C)OCO6)cc3)c1OC)C[C@H]1c3c(c(OC)c(OC)c(OC)c3-2)CCN1C,IC50,HL-60 [1],1.08 µM
same,Activity,HL-60 [2],44.01%
same,Activity,HL-60 [3],31.66%
same,Activity,HL-60 [4],36.01%
same,Activity,HL-60 [5],42.51%
same,Activity,HL-60 [6],33.02%
same,Activity,HL-60 [7],18.53%
same,Activity,HL-60 [8],79.49%
same,Activity,HL-60 [9],8.57%
same,Activity,HL-60 [10],3.77%
same,Activity,HL-60 [11],69.73%
same,Activity,HL-60 [12],22.76%
same,Activity,HL-60 [13],6.3%
same,Activity,HL-60 [14],1.2%
same,Activity,HL-60 [15],35.77%
same,Activity,HL-60 [16],9%
same,Activity,HL-60 [17],7.28%
same,Activity,HL-60 [18],Dose-dependent effect
same,Activity,HL-60 [19],76.15%
same,Activity,HL-60 [20],8.92%
same,Activity,HL-60 [21],52.96%
same,Activity,HL-60 [22],28.78%
same,Activity,HL-60 [23],17.69%
same,Activity,HL-60 [24],0.79%
same,Activity,HL-60 [25],Tde
same,Activity,HL-60 [26],Dose-dependent effect
same,Activity,HL-60 [27],75.9%
same,Activity,HL-60 [28],33.5%
same,Activity,HL-60 [29],59.1%
same,Activity,HL-60 [30],40.9%
